ChEMBL document CHEMBL1131066, “2-Substituted aminopyrido[2,3-d]pyrimidin-7(8H)-ones. structure-activity relationships against selected tyrosine kinases and in vitro and in vivo anticancer activity” (J Med Chem, 1998)

Legend:
MCF7 [1] = test: Net reduction in tumor burden between first and last treatments of MCF-7 cell tumors in mice at 12 mg/kg peroral dose, days 1-15 administration; format: functional; settings: route oral
How it was run: (§1)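 NCr nu/nu nude mice (18–22 g, 6–8 per group, randomized) had tumor fragments, kept by serial passage in nude mice, implanted in the right axilla on day 0. Mice were dosed by average cage weight on the listed days, over a range from toxic to ineffective doses. Vehicle was 50 mM sodium lactate pH 4.0 or 0.5% methyl cellulose suspension. Net log cell kill was taken between first and last treatments.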

SK-OV-3 [2] = test: Weight change of SK-OV-3 cell tumors in mice at 20.3 mg/kg peroral dose, days 20-34 administration; format: functional; settings: route oral
How it was run: (§2)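 Nude mice (NCr nu/nu, 18–22 g, 6–8 per group) were randomized and implanted with serially passaged tumor fragments in the right axilla on day 0. Oral dosing was based on average cage weight, on the days stated, over a dose range from toxic to ineffective. Vehicle was 50 mM sodium lactate buffer, pH 4.0, or 0.5% methyl cellulose suspension. Host weight change is reported as maximum treatment-related loss.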

SK-OV-3 [3] = test: Net reduction in tumor burden between first and last treatments of SK-OV-3 cell tumors in mice at 20.3 mg/kg peroral dose, days 20-34 administration; format: functional; settings: route oral; how it was run: as §1
NIH3T3 [4] = test: Growth of NIH3T3 cell colonies in soft agar with continuous treatment; format: functional, cell-based; settings: Mus musculus
How it was run: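 Soft agar cloning used PDGF-B-transfected NIH3T3 (NIH3T3/PDGF) cells. Cells were exposed 3 days to a concentration series, then plated in soft agar with the matching compound concentration kept present. Colonies were stained and counted after two weeks. IC50; mean of two experiments, each in duplicate.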

COLO 205 [5] = test: Net reduction in tumor burden between first and last treatments of COLO 205 cell tumors in mice at 10 mg/kg peroral dose, days 14-28 administration; format: functional; settings: route oral; how it was run: as §1
NIH3T3/PDGF = test: Weight change of NIH3T3/PDGF cell tumors in mice at 9.5 mg/kg peroral dose, days 1-15 administration; settings: route oral
Mus musculus [6] = test: Difference in days for treated (T) and control (C) PDGF-transfected fibroblast tumors to reach 750 mg in mice at 15 mg/kg peroral dose, days 1-15 administration; format: functional; settings: route oral
How it was run: (§3)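 Nude mice (NCr nu/nu), 18–22 g, 6–8 per group, randomized and implanted with serially passaged tumor fragments in the right axilla on day 0. Dosed by average cage weight. Vehicle was 50 mM sodium lactate buffer, pH 4.0, or a 0.5% methyl cellulose suspension for one compound. Cisplatin was given in saline. T − C is the difference in days for treated and control tumors to reach 750 mg.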

C6 [7] = test: Difference in days for treated (T) and control (C) C6 glioma cell tumors to reach 750 mg in mice at 10 mg/kg peroral dose, days 1-15 administration; format: functional; settings: route oral; how it was run: as §3
A-431 [8] = test: Net reduction in tumor burden between first and last treatments in A431 cell tumors in mice at 20 mg/kg peroral dose, days 7-21 administration; format: functional; settings: route oral; how it was run: as §1
C6 [9] = test: Net reduction in tumor burden between first and last treatments of C6 glioma cell tumors in mice at 5 mg/kg peroral dose, days 1-15 administration; format: functional; settings: route oral; how it was run: as §1
MCF7 [10] = test: Difference in days for treated (T) and control (C) MCF-7 cell tumors to reach 750 mg in mice at 12 mg/kg peroral dose, days 1-15 administration; format: functional; settings: route oral; how it was run: as §3
SK-OV-3 [11] = test: Difference in days for treated (T) and control (C) SK-OV-3 cell tumors to reach 750 mg in mice at 20.3 mg/kg peroral dose, days 20-34 administration; format: functional; settings: route oral; how it was run: as §3
COLO 205 [12] = test: Difference in days for treated (T) and control (C) COLO 205 cell tumors to reach 750 mg in mice at 10 mg/kg peroral dose, days 14-28 administration; format: functional; settings: route oral; how it was run: as §3
A-431 [13] = test: Difference in days for treated (T) and control (C) A431 cell tumors to reach 750 mg in mice at 20 mg/kg peroral dose, days 7-21 administration; format: functional; settings: route oral; how it was run: as §3
C6 [14] = test: C6 cell growth in soft agar with continuous treatment; format: functional, cell-based, Rattus norvegicus; settings: Rattus norvegicus, C6
How it was run: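 C6 rat glioma cells (F10 Ham's with 15% horse serum, 2.5% fetal calf serum) exposed 3 days to a concentration series, then plated in soft agar with compound still present at the same concentration; colonies stained and counted after two weeks. IC50; mean of two experiments, each in duplicate.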

Mus musculus [15] = test: Net reduction in tumor burden between first and last treatments of PDGF-transfected fibroblast cells in mice at 15 mg/kg peroral dose, days 1-15 administration; format: functional; settings: route oral; how it was run: as §1
COLO 205 [16] = test: Weight change of COLO 205 tumor cells in mice at 10 mg/kg peroral dose, days 14-28 administration; format: functional; settings: route oral
How it was run: (§4)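 Tumor-bearing nude mice (NCr nu/nu, 18–22 g, 6–8 per group) were implanted in the right axilla with tumor fragments on day 0 and dosed by average cage weight. Vehicle was 50 mM sodium lactate pH 4.0, or 0.5% methyl cellulose suspension; cisplatin was given in saline. Host body weight change is given as the maximum treatment-related weight loss.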

Mus musculus [17] = test: Net reduction in tumor burden between first and last treatments in PDGF-transfected fibroblast cells in mice at 9.5 mg/kg peroral dose, days 1-15 administration; settings: route oral
NIH3T3 [18] = test: Growth of NIH3T3 cell colonies in soft agar with discontinued treatment; format: functional, cell-based; settings: Mus musculus
How it was run: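 PDGF-B-transfected NIH3T3 (NIH3T3/PDGF) cells exposed 3 days to a concentration series, washed free of inhibitor, plated in drug-free soft agar; colonies stained and counted after two weeks. IC50; mean of two experiments, each in duplicate.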

C6 [19] = test: Net reduction in tumor burden between first and last treatments of C6 glioma cell tumors in mice at 10 mg/kg peroral dose, days 1-15 administration; format: functional; settings: route oral; how it was run: as §1
C6 [20] = test: Weight change of C6 glioma tumor cells in mice at 5 mg/kg peroral dose, days 1-15 administration; format: functional, Mus musculus; settings: route oral; how it was run: as §4
MCF7 [21] = test: Weight change of MCF-7 tumor cells in mice at 12 mg/kg peroral dose, days 1-15 administration; format: functional, organism-based; design: dose 12 mg/kg; how it was run: as §4
A-431 [22] = test: Weight change of A431 cell tumor in mice at 20 mg/kg peroral dose, days 7-21 administration; format: functional; settings: route oral; how it was run: as §4
C6 glioma = test: Difference in days for treated (T) and control (C) C6 glioma tumors to reach 750 mg in mice at 5 mg/kg peroral dose, days 1-15 administration; settings: route oral
HT-29 [23] = test: Weight change of HT-29 tumor cells in mice at 10.2 mg/kg peroral dose, days 15-29 administration; format: functional; settings: route oral; how it was run: as §4
Mus musculus [24] = test: Difference in days for treated (T) and control (C) PDGF-transfected fibroblast tumors to reach 750 mg in mice at 9.5 mg/kg peroral dose, days 1-15 administration; settings: route oral
HT-29 [25] = test: Difference in days for treated (T) and control (C) HT-29 cell tumors to reach 750 mg in mice at 10.2 mg/kg peroral dose, days 15-29 administration; format: functional; settings: route oral; how it was run: as §3
Mus musculus [26] = test: Weight change of PDGF-transfected fibroblast cells in mice at 15 mg/kg peroral dose, days 1-15 administration; format: functional; settings: route oral; how it was run: as §2
C6 [27] = test: Weight change of C6 glioma cell tumor in mice at 10 mg/kg peroral dose, days 1-15 administration; format: functional, organism-based; design: dose 10 mg/kg; how it was run: as §4
HT-29 [28] = test: Net reduction in tumor burden between first and last treatments of HT-29 cell tumors in mice at 10.2 mg/kg peroral dose, days 15-29 administration; format: functional; settings: route oral; how it was run: as §1
C6 [29] = test: Inhibition of C6 cell proliferation in sulforhodamine B assay; format: functional, cell-based, Rattus norvegicus; settings: Rattus norvegicus, C6
How it was run: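 C6 rat glioma cells (F10 Ham's, 15% horse serum, 2.5% fetal calf serum) seeded and allowed 24 h to attach, then given serial 2-fold compound dilutions; 4 d at 37 °C, 5% CO2; growth read by sulforhodamine B staining. IC50; mean of two experiments, each in triplicate.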

CCN(CC)CCOc1ccc(Nc2ncc3cc(-c4c(Cl)cccc4Cl)c(=O)n(C)c3n2)cc1 [PD-0166285]
Net cell kill (MCF7 [1]): -0.6 log10
Weight change (SK-OV-3 [2]): -4 g
Net cell kill (SK-OV-3 [3]): -0.1 log10
IC50 (NIH3T3 [4]): 1.1 nM
Net cell kill (COLO 205 [5]): -0.7 log10
Weight change (NIH3T3/PDGF): -4.1 g
T-C (Mus musculus [6]): 2.2 days
T-C (C6 [7]): 0.4 days
Net cell kill (A-431 [8]): -0.5 log10
Net cell kill (C6 [9]): -0.8 log10
T-C (MCF7 [10]): 1.1 days
T-C (SK-OV-3 [11]): 10.6 days
T-C (COLO 205 [12]): 0.6 days
T-C (A-431 [13]): 3.7 days
IC50 (C6 [14]): 120 nM
Net cell kill (Mus musculus [15]): -1.8 log10
Weight change (COLO 205 [16]): -4 g
Net cell kill (Mus musculus [17]): -1.6 log10
IC50 (NIH3T3 [18]): 10 nM
Net cell kill (C6 [19]): -1 log10
Weight change (C6 [20]): -0.1 g
Weight change (MCF7 [21]): Weight gain
Weight change (A-431 [22]): -3.1 g
T-C (C6 glioma): 0.3 days
Weight change (HT-29 [23]): 0 g
T-C (Mus musculus [24]): 3.3 days
T-C (HT-29 [25]): 9.6 days
Weight change (Mus musculus [26]): -0.4 g
Weight change (C6 [27]): Weight gain
Net cell kill (HT-29 [28]): -0.2 log10
IC50 (C6 [29]): 340 nM
